From ChEMBL document CHEMBL1137880, “Synthesis and GABA receptor potency of 3-thiomethyl-4-(hetero)aryl-5-amino-1-phenylpyrazoles” (Bioorg Med Chem Lett, 2004) come the findings set out here.

The target in test [1] is GABA-A receptor; anion channel (Mus musculus) (UniProt Q8BHJ7+P26048+Q8QZW7+P50571+Q9R0Y8+P22723+A2AMW3+P62812+Q9JLF1+P26049+P22933+Q9D6F4+P63080+P27681+P16305). The test can be described thus: Ratio of binding affinity for mouse brain Gamma-aminobutyric acid receptor and housefly Gamma-aminobutyric acid receptor.
Test [2] is described as follows: In vivo percent mortality of cyclodiene resistant allele-homozygous CO fleas at 100 mM was determined using contact assay. The test is classed as ADME, organism-based. The note with it: Pulicinae. The method in brief: (§1)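 Cat fleas were exposed by contact at 100 mM. The strains were chosen as genetic variants for the cyclodiene resistance allele, to compare insecticidal activity across them. The read-out was percent mortality.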

Test [3] can be described thus: In vivo percent mortality of housefly at 100 mM was determined using contact assay. The note with it: Musca domestica, topical. The test is classed as ADME, organism-based.
Test [4] is described as follows: In vivo percent mortality of cyclodiene resistant mixed homozygous and heterozygous NC fleas at 100 mM was determined using contact assay. The test is classed as ADME, organism-based. The note with it: Pulicinae. The essentials: as §1
Test [5] concerns GABA-A receptor; anion channel. The test can be described thus: In vitro insecticidal activity as inhibition of [3H]EBOB binding to Gamma-aminobutyric acid GABA-A receptor of housefly neuronal membranes; IA denotes inactive. More on the design: species or system Musca domestica.
Test [6] has as its system GABA-A receptor; anion channel. The test can be described thus: In vitro insecticidal activity as inhibition of [3H]EBOB binding to Gamma-aminobutyric acid GABA-A receptor of housefly neuronal membranes; NI denotes negative inhibition. More on the design: species or system Musca domestica.

Structures are written as SMILES.

Consider `COc1ccc(-c2c(SC)nn(-c3c(Cl)cc(C(F)(F)F)cc3Cl)c2N)cc1OC`, for which the Selectivity in test [1] was found to be 2000.

On to `CSc1cc(N)n(-c2c(Cl)cc(C(F)(F)F)cc2Cl)n1`, for which the mortality at 100000 µM in test [2] was determined as 4.4%; in test [3] it was 42.4%; in test [4] it was 0%. In test [1], the Selectivity is 250.

For `CSc1nn(-c2c(Cl)cc(C(F)(F)F)cc2Cl)c(N)c1-c1ccccc1F`, the IC50 entry in test [5] is reported as “Not Active”.

`CSc1nn(-c2c(Cl)cc(C(F)(F)F)cc2Cl)c(N)c1C#N`: in test [1], the Selectivity stood at 500.

As to `CSc1nn(-c2c(Cl)cc(C(F)(F)F)cc2Cl)c(N)c1-c1ccccc1`, the Selectivity in test [1] was 4.

As for `CSc1nn(-c2c(Cl)cc(C(F)(F)F)cc2Cl)c(N)c1I`, in test [1], the Selectivity turned out to be 43.

Consider `CSc1nn(-c2c(Cl)cc(C(F)(F)F)cc2Cl)c(N)c1-c1cccs1`, for which, in test [1], the Selectivity is 44.

For the compound `COc1ccc(-c2c(SC)nn(-c3c(Cl)cc(C(F)(F)F)cc3Cl)c2N)c(OC)c1`, the Selectivity in test [1] was found to be 49.

With `CSc1nn(-c2c(Cl)cc(C(F)(F)F)cc2Cl)c(N)c1-c1cc(C)cs1`, in test [5], the IC50 entry is reported as “Not Active”.

In the case of `CSc1nn(-c2c(Cl)cc(C(F)(F)F)cc2Cl)c(N)c1-c1cnccn1`, the values for the mortality at 100000 µM in test [2], in test [3] and in test [4] were 77.4%, 0% and 89.9%, respectively. Further, the Selectivity in test [1] came out at 45.

For the compound `CSc1nn(-c2c(Cl)cc(C(F)(F)F)cc2Cl)c(N)c1-c1nc(C)no1`, the mortality at 100000 µM in test [2] was 0%; in test [3], 95.4%; in test [4], 0%. Also, the Selectivity in test [1] turned out to be 9.

Turning to `CSc1nn(-c2c(Cl)cc(C(F)(F)F)cc2Cl)c(N)c1-c1ccc(C(C)C)cc1`, in test [5], the IC50 entry is “Not Active”.

With `CSc1nn(-c2c(Cl)cc(C(F)(F)F)cc2Cl)c(N)c1-c1cccc(C(C)C)c1`, in test [5], the IC50 entry is reported as “Not Active”.

As to `CSc1nn(-c2c(Cl)cc(C(F)(F)F)cc2Cl)c(N)c1-c1cncnc1`, the IC50 entry in test [6] is given as “Not Active”.

Consider `CSc1nn(-c2c(Cl)cc(C(F)(F)F)cc2Cl)c(N)c1-c1cccc(Cl)c1`, for which the Selectivity in test [1] came to 31.

On to `CSc1nn(-c2c(Cl)cc(C(F)(F)F)cc2Cl)c(N)c1-c1ccc2c(c1)OCO2`, for which the figures for the mortality at 100000 µM in test [2], in test [3] and in test [4] were 1.4%, 27.6% and 0%, respectively. Further, in test [1], the Selectivity came out at 64.

`CSc1nn(-c2c(Cl)cc(C(F)(F)F)cc2Cl)c(N)c1-c1ccc(C)cc1`: the Selectivity in test [1] is 66.

As for `CSc1nn(-c2c(Cl)cc(C(F)(F)F)cc2Cl)c(N)c1-c1ccccc1C`, the values for the mortality at 100000 µM in test [2], in test [3] and in test [4] were 60.8%, 9.6% and 0%, respectively. In test [1], the Selectivity amounted to 400.

`CSc1nn(-c2c(Cl)cc(C(F)(F)F)cc2Cl)c(N)c1-c1cccc(C(F)(F)F)c1`: the Selectivity in test [1] came to 5.

As for `CSc1nn(-c2c(Cl)cc(C(F)(F)F)cc2Cl)c(N)c1-c1ccc(Br)cc1`, the IC50 entry in test [5] is on record as “Not Active”.

As for `CSc1nn(-c2c(Cl)cc(C(F)(F)F)cc2Cl)c(N)c1-c1ccsc1`, the IC50 result in test [5] was “Not Active”.

As for `CSc1nn(-c2c(Cl)cc(C(F)(F)F)cc2Cl)c(N)c1Cl`, the mortality at 100000 µM in test [2] turned out to be 32.3%; in test [3], 92.8%; in test [4] it was 3.3%. For the same compound, the Selectivity in test [1] turned out to be 210.

Take `CSc1nn(-c2c(Cl)cc(C(F)(F)F)cc2Cl)c(N)c1-c1ccc(Cl)s1`: the Selectivity in test [1] turned out to be 434.

Take `CSc1nn(-c2c(Cl)cc(C(F)(F)F)cc2Cl)c(N)c1-c1ccc(C)s1`: in test [5], the IC50 entry is listed as “Not Active”.

As for `CCOC(=O)c1c(SC)nn(-c2c(Cl)cc(C(F)(F)F)cc2Cl)c1N`, the Selectivity in test [1] was found to be 400.

In the case of `CSc1nn(-c2c(Cl)cc(C(F)(F)F)cc2Cl)c(N)c1-c1ccc(C(C)=O)s1`, in test [1], the Selectivity was found to be 25.

`CSc1nn(-c2c(Cl)cc(C(F)(F)F)cc2Cl)c(N)c1-c1cc(C(F)(F)F)cc(C(F)(F)F)c1`: the Selectivity in test [1] came to 12.

For `CSc1nn(-c2c(Cl)cc(C(F)(F)F)cc2Cl)c(N)c1-c1cccc(C(C)(C)C)c1`, the IC50 entry in test [5] is on record as “Not Active”.

Turning to `CSc1nn(-c2c(Cl)cc(C(F)(F)F)cc2Cl)c(N)c1-c1ccccn1`, the IC50 result in test [5] was “Not Active”.

Consider `CSc1nn(-c2c(Cl)cc(C(F)(F)F)cc2Cl)c(N)c1-c1ccccc1C(F)(F)F`, for which the figures for the mortality at 100000 µM in test [2], in test [3] and in test [4] were 58.7%, 3.9% and 0%, respectively. Further, the Selectivity in test [1] came to 6000.

For the compound `CSc1nn(-c2c(Cl)cc(C(F)(F)F)cc2Cl)c(N)c1Br`, the Selectivity in test [1] turned out to be 2500.

As to `CSc1ccc(-c2c(SC)nn(-c3c(Cl)cc(C(F)(F)F)cc3Cl)c2N)cc1`, the Selectivity in test [1] came to 230.

Turning to `CSc1nn(-c2c(Cl)cc(C(F)(F)F)cc2Cl)c(N)c1-c1ccc(F)c(Cl)c1`, the Selectivity in test [1] was determined as 4.

For the compound `CSc1nn(-c2c(Cl)cc(C(F)(F)F)cc2Cl)c(N)c1-c1ccc(C#N)cc1`, in test [1], the Selectivity came out at 666.

On to `COc1cccc(-c2c(SC)nn(-c3c(Cl)cc(C(F)(F)F)cc3Cl)c2N)c1`, for which the Selectivity in test [1] came to 346.

In the case of `CSc1nn(-c2c(Cl)cc(C(F)(F)F)cc2Cl)c(N)c1-c1ccncc1`, the IC50 entry in test [5] is listed as “Not Active”.

As for `C#Cc1c(SC)nn(-c2c(Cl)cc(C(F)(F)F)cc2Cl)c1N`, the mortality at 100000 µM is 2.2% in test [2], 80.1% in test [3] and 0% in test [4]. Besides, the Selectivity in test [1] was above 10000.

In the case of `CSc1nn(-c2c(Cl)cc(C(F)(F)F)cc2Cl)c(N)c1C(=O)O`, in test [1], the Selectivity came out at 45.

As for `CSc1ccccc1-c1c(SC)nn(-c2c(Cl)cc(C(F)(F)F)cc2Cl)c1N`, the IC50 result in test [5] is “Not Active”.

In the case of `CSc1nn(-c2c(Cl)cc(C(F)(F)F)cc2Cl)c(N)c1-c1cccnc1`, the IC50 result in test [5] is on record as “Not Active”.

For `COc1ccc(-c2c(SC)nn(-c3c(Cl)cc(C(F)(F)F)cc3Cl)c2N)cc1`, the Selectivity in test [1] was 180.

As for `CSc1nn(-c2c(Cl)cc(C(F)(F)F)cc2Cl)c(N)c1-c1ccc(Cl)cc1`, the IC50 entry in test [5] is given as “Not Active”.

Turning to `COc1cc(-c2c(SC)nn(-c3c(Cl)cc(C(F)(F)F)cc3Cl)c2N)cc(OC)c1OC`, the IC50 entry in test [5] is on record as “Not Active”.

With `CSc1nn(-c2c(Cl)cc(C(F)(F)F)cc2Cl)c(N)c1-c1ccc(F)cc1`, the Selectivity in test [1] is 20.

One may read the mortality as the percentage killed. The low end stands for more survivors, the high end for fewer survivors.
